Laboratory results as given in publication PMC10962275 (Pharmacological research, 2024).
Converted amounts (≈) assume the structure as drawn. Read-outs that look alike come from different tables or passages of the source.

Legend:
[1] = system: NFκB; assay: NFκB-driven luciferase reporter assay, NF90-8 cells; format: cell-based; conditions: Homo sapiens, 24 h, read-out: NFκB Luciferase 24 hr EC50±SE (μM)
Procedure, shortened: (§1)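 Pa03C and NF90–8 cells carrying an NFκB-driven GFP-luciferase reporter, checked for induction by TNF-α. Seeded, then treated 24 h later with increasing test compound doses in 5% FBS medium for 24 h. Luciferase measured by One-Glo, with parallel alamarBlue viability. Mean ± SEM, n > 2 biological repeats.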

[2] = biological target: T1, Ref-1 (39–318/C138A) (Homo sapiens, UniProt P27695, C138A); assay: WaterLOGSY NMR; format: binding; conditions: 20 μM Ref-1, 200 μM compound
Procedure, shortened: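 WaterLOGSY spectra acquired with 1.5 s mixing time, 128 scans, 10 ppm sweep width, 1.58 s acquisition time and 5 s relaxation delay. Data multiplied by an exponential function with 1 Hz line broadening before Fourier transformation.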

[3] = system: HIF1α; assay: HIF1α-driven luciferase reporter assay, Pa03C cells, 1% hypoxia; format: cell-based; conditions: Homo sapiens, 24 h, read-out: HIF1α Luciferase 24 hr EC50 ± SE (μM)
Procedure, shortened: as §1, with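 “a HIF1α-driven” for “an NFκB-driven”, “hypoxia.” for “TNF-α.”, “h under 1% hypoxia.” for “h.”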

[4] = system: NFκB; assay: NFκB-driven luciferase reporter assay, Pa03C cells; format: cell-based; conditions: Homo sapiens, 24 h, read-out: NFκB Luciferase 24 hr EC50 ± SE (μM)
Procedure, shortened: as §1

[5] = system: NFκB and HIF1α; assay: Ref-1-regulated transcription factor driven luciferase activity; format: cell-based, human; conditions: Pa03C and NF90–8 cells, 24 h
[6] = biological target: Ref-1 (Homo sapiens, UniProt P27695); assay: Redox EMSA; format: biochemical
[7] = system: Pa03C cells; assay: 3D co-culture spheroid assay, tumor cells; format: cell-based; conditions: Homo sapiens; for EC50: read-out: 3D tumor(Pa03C) EC50 (mM); for IC50: read-out: cell killing effect in the 3D spheroid assay
[8] = Phase 1 metabolic stability, mouse liver microsomes; format: in vitro ADME; conditions: pH 7.4
Procedure, shortened: (§2)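 Test compound (1 μM) dried under nitrogen, then mixed with human or mouse liver S9 or microsomes (20 mg/mL stock) in phosphate buffer pH 7.4 with 5 mM MgCl2. Reaction started with NADPH (4 mM stock), shaken at 400 rpm. Sampled at 0, 5, 10, 20, 40 and 60 min and quenched with ice-cold acetonitrile; analysed by HPLC.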

[9] = Phase 1 metabolic stability, human liver microsomes; format: in vitro ADME; conditions: pH 7.4
Procedure, shortened: as §2

[10] = Chemical stability in enabling vehicle PKT; format: physicochemical
[11] = system: NFκB; assay: NFκB luciferase reporter assay; format: cell-based, human; conditions: for IC50: Homo sapiens, Pa03C, read-out: NFκB (IC50 mM)
Procedure, shortened: as §1

[12] = Thermodynamic solubility; format: physicochemical; conditions: thermodynamic from solid; for solubility thermodynamic at 24 h: 37 °C; for solubility thermodynamic: phosphate buffer, pH 6.8, aqueous buffer
[13] = Phase 1 metabolic stability, mouse liver S9; format: in vitro ADME; conditions: liver S9, pH 7.4
Procedure, shortened: as §2

[14] = biological target: APE1 (Homo sapiens, UniProt P27695); assay: Kinetic fluorescence based APE1 endonuclease; format: biochemical
Procedure, shortened: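 Recombinant APE1 at 0.07–0.1 nM, tuned before each run for a linear signal, cleaves a double-stranded oligo with a 6-FAM-labelled strand carrying a tetrahydrofuran AP-site mimic and a DABCYL-quenched complement. Read 495/530 over a 5 min kinetic read at 37 °C. A known repair inhibitor serves as reference, also at 20 μM.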

[15] = In vivo PK in mouse; conditions: plasma; for clearance: iv; for AUC(0-inf) / Cmax / half-life: po, 25 mg/kg
[16] = system: HIF1α; assay: HIF1α-driven luciferase reporter assay, NF90-8 cells, 1% hypoxia; format: cell-based; conditions: Homo sapiens, 24 h, read-out: HIF1α Luciferase 24 hr EC50±SE (μM)
Procedure, shortened: as §1, with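 “a HIF1α-driven” for “an NFκB-driven”, “hypoxia.” for “TNF-α.”, “h under 1% hypoxia.” for “h.”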

[17] = Plasma stability, human plasma; format: in vitro ADME
Procedure, shortened: (§3)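 Human or mouse plasma pre-warmed to 37 °C and added to dried test compound (1 μM) held on a 37 °C heat block. Stopped with cold acetonitrile at 0, 5, 10, 20, 40 and 60 min. Processed samples reconstituted in acetonitrile and analysed by HPLC.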

[18] = CaCO2 bidirectional permeability; format: in vitro ADME; conditions: human, Caco-2
[19] = system: CAF19 cells; assay: 3D co-culture spheroid assay, CAFs; format: cell-based; conditions: Homo sapiens, Pa03C, read-out: 3D CAF19 EC50 (mM)
Procedure, shortened: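 Pa03C (TdTomato-labelled) and CAF19 (EGFP-labelled) plated together at 1:4 in ultra-low-attachment plates to form spheroids. Treated on days 4, 8 and 12 with rising test compound levels in medium containing 5% serum and 3% growth-factor-reduced Matrigel. Fluorescence intensity read by high-content imaging on days 4, 8, 12 and 14. Mean ± SE, n > 3.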

[20] = Plasma stability, mouse plasma; format: in vitro ADME
Procedure, shortened: as §3

[21] = Phase 1 metabolic stability, human liver S9; format: in vitro ADME; conditions: liver S9, pH 7.4
Procedure, shortened: as §2

[22] = system: Pa03C cells; assay: NADP/NADPH assay; format: cell-based, human; conditions: 6 h
[23] = system: NF90–8 and Pa03C cells; assay: Cell viability; format: cell-based, human; conditions: alamar blue, 24 h
[24] = system: NF90–8 cells; assay: Mitochondrial plate-based assay; format: cell-based, human; conditions: APX2051 at 10 μM, APX3330 at 50 μM
Procedure, shortened: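 Biolog S-1 Mitoplates activated with Assay Mix for at least 60 min at 37 °C. NF90–8 cells treated 24 h, then collected, counted, resuspended in kit buffer and plated at 5 × 10^4 cells/well. Read kinetically at 590 nm every 5 min for 4 h at 37 °C. Mean ± SEM, n = 2; 2-way ANOVA.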

[25] = preclinical models; cited from earlier work
[26] = Phase 2 metabolic stability, mouse liver S9; format: in vitro ADME
Procedure, shortened: (§4)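 Test compound (1 μM) dried under nitrogen, then incubated with human or mouse liver S9 in UGT reaction mix, shaken at 400 rpm. Stopped with ice-cold acetonitrile at 0, 5, 10, 20, 40 and 60 min. Temazepam internal standard added, then centrifuged; supernatant dried and reconstituted in acetonitrile for HPLC.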

[27] = system: progressing solid tumors; conditions: phase I clinical trial, ref [34]–[36]; cited from earlier work
[28] = Phase 2 metabolic stability, human liver S9; format: in vitro ADME
Procedure, shortened: as §4

[29] = biological target: T1, Ref-1 (39–318/C138A); conditions: ref [25]; cited from earlier work
[30] = FaSSGF, fassgf or other biorelevant

T1 sequence (P27695 39-318 C138A): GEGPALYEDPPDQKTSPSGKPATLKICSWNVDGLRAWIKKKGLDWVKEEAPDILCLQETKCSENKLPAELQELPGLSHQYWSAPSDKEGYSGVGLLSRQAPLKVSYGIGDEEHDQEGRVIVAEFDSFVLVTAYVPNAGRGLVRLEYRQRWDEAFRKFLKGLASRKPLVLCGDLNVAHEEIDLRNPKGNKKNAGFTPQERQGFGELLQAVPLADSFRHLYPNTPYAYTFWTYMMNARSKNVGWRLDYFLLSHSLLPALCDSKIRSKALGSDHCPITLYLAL
APE1, sequence (P27695 whole entry): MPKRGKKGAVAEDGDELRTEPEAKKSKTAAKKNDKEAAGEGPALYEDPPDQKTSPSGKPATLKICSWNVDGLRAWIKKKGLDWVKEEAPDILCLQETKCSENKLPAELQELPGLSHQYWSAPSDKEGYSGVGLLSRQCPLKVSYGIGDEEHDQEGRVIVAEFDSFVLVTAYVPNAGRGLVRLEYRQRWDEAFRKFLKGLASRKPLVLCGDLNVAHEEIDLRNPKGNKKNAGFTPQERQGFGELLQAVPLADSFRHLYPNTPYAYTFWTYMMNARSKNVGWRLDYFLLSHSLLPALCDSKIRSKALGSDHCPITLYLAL
Ref-1, sequence (P27695 whole entry): as above

SMILES | EC50 [1] [µM] | peaks in waterLOGSY difference spectra [2] | EC50 [3] [µM] | EC50 [7] [mM] | CLint scaled at 1 µM [8] [mL/min/kg] | CLint scaled at 1 µM [9] [mL/min/kg] | solubility thermodynamic at 24 h [12, 30] [µg/mL] | solubility thermodynamic at 24 h ([12]; FaSSIF) [µg/mL] | solubility thermodynamic at 24 h ([12]; FeSSIF) [µg/mL] | CLint scaled at 1 µM [13] [mL/min/kg] | DNA Repair [14] | clearance [15] [mL/min] | AUC(0-inf) [15] [ng·h/mL] | Cmax [15] [ng/mL] | half-life [15] [h] | half-life at 1 µM [17] [h] | Papp A→B [18] [×10⁻⁶ cm/s] | EC50 [19] [mM] | half-life at 1 µM [20] [h] | CLint scaled at 1 µM [21] [mL/min/kg] | also measured
CCC/C(=C\C1=C(OC)C(=O)c2ccccc2C1=O)C(=O)N(CC)CC [APX2009, (E)‐N,N‐diethyl‐2‐[(3‐methoxy‐1,4‐dioxo‐1,4‐dihydronaphthalen‐2-yl)methylidene]pentanamide] | 5.1 ± 0.3 | consistent with interactions with Ref-1 | 14.5 ± 1.06 | 0.0046 | 19.3 | 4.3 | 95 (≈ 267 µM) | 198 (≈ 557 µM) | 558 (≈ 1570 µM) | 7.9 | Neg. | 0.683 | 113 | 27 | 1.8 | 2.72 | 33.7 | 0.0078 | 0.567 | 2.9 | EC50 [4]: 18.8 ± 1.35 µM; reduction in both NFκB and HIF1α activity: fold lower doses compared to APX3330 [5]: 2 – 11 fold; IC50 [6]: < 1 µM; IC50 [7]: 4.3 µM; chemical stability in PKT vehicle, stressed ([10]; 60 °C for 4 h): formation of significant amount of the hydroquinone (HQ) of APX2053; chemical stability in PKT vehicle ([10]; room temperature after four days): acceptable stability; IC50 [11]: 0.0051 mM; solubility thermodynamic [12]: 94 µg/mL (≈ 264 µM); EC50 [16]: 14.3 ± 0.25 µM; efflux ratio [18]: 0.75
CCC/C(=C\C1=C(O)C(=O)c2ccccc2C1=O)C(=O)N(CC)CC [APX2053, (E)-N,N-diethyl-2-((3-hydroxy-1,4-dioxo-1,4-dihydronaphthalen-2-yl)methylene)pentanamide] | – | consistent with interactions with Ref-1 | – | 0.0161 | 19 | 2.3 | 760 (≈ 2230 µM) | 1010 (≈ 2960 µM) | 1200 (≈ 3510 µM) | 34.6 | Slight. Inhib. | 0.0217 | 25400 | 5700 | 2.1 | 0.417 | 39.7 | 0.0143 | 2.2 | 1.9 | IC50 [7]: 16 µM; NFκB activity ([11]; NF90–8 and Pa03C, any of the doses tested): do not decrease; blocking Ref-1 activated TF activity (for NFκB) ([11]; tested up to 40 μM): ineffective; NADPH levels (ratio of NADPH/NADPt) [22]: does not show reduced NADPH levels; cell viability of reporter cells [23]: do not decrease the NFκB activity or affect cell viability; efflux ratio [18]: 1
CCCCCCCCC/C(=C\C1=C(C)C(=O)C(OC)=C(OC)C1=O)C(=O)O [APX3330, reference compound] | 33.7 ± 2.81 | – | 60.2 ± 4.13 | > 0.02 | 67.4 | 31.8 | 1 (≈ 2.64 µM) | 671 (≈ 1770 µM) | 448 (≈ 1180 µM) | 14.2 | Neg. | 0.00833 | 77900 | 8820 | 3.8 | 8.48 | 5.2 | > 0.02 | 1.57 | 4.4 | inhibition of mitochondrial function [24]: minimal effects; EC50 [4]: 54.5 ± 1.97 µM; potency in cell-based proliferation assays [25]: 50 to 75 µM; IC50 [11]: 0.0393 mM; CLint scaled at 1 µM [26]: 21.6 mL/min/kg; solubility thermodynamic [12]: 496 µg/mL (≈ 1310 µM); response rate [27]: 32%; EC50 [16]: 55.1 ± 0.44 µM; CLint scaled at 1 µM [28]: 5.6 mL/min/kg; peaks in waterLOGSY difference spectra [29]: consistent with interactions with Ref-1
CC(=O)Nc1sc2c(c1-c1nc3ccccc3s1)CCN(C(C)C)C2 [ARi3, reference compound] | – | – | – | – | – | – | – | – | – | – | – | – | – | – | – | – | – | – | – | – | decrease of Ref-1 endonuclease activity ([14]; 20 μM, positive control): 63%
